Activity calls are given as the source filed them. The calls are words filed in the database; no cut-off is given here.
What was measured:
Format in all cases: functional, cell-based
Glial cell [1] = test: Antiinflammatory activity in C57BL/6J mouse primary glial cells assessed as effect on IL-1 mRNA level at 200 nM incubated for 24 hrs by qPCR analysis
Glial cell [2] = test: Antiinflammatory activity in C57BL/6J mouse primary glial cells assessed as effect on IL-6 mRNA level at 200 nM incubated for 24 hrs by qPCR analysis
Glial cell [3] = test: Antiinflammatory activity in C57BL/6J mouse primary glial cells assessed as effect on TNF-alpha mRNA level at 200 nM incubated for 24 hrs by qPCR analysis
Glial cell [4] = test: Antiinflammatory activity in C57BL/6J mouse primary glial cells assessed as effect on IKBKE mRNA level at 200 nM incubated for 24 hrs by qPCR analysis
Glial cell [5] = test: Antiinflammatory activity in C57BL/6J mouse primary glial cells assessed as decrease in LPS-induced IL-1 mRNA level at 200 nM preincubated for 24 hrs followed by LPS stimulation by qPCR analysis
Procedure, shortened: (§1)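 Primary glia from whole brains of 1–2-day-old neonatal C57BL/6J mice (meninges removed, collected in Ca/Mg-free HBSS, oligodendrocytes and neurons separated off). Cells were given 200 nM steroid and stimulated with LPS 250 ng/mL. DMSO served as negative control. Gene expression was measured by qPCR. Data are mean ± SEM, analysed by two-way ANOVA with Newman-Keuls post hoc test.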

Glial cell [6] = test: Antiinflammatory activity in C57BL/6J mouse primary glial cells assessed as decrease in LPS-induced IL-6 mRNA level at 200 nM preincubated for 24 hrs followed by LPS stimulation by qPCR analysis; procedure, shortened: as §1
Glial cell [7] = test: Antiinflammatory activity in C57BL/6J mouse primary glial cells assessed as decrease in LPS-induced TNF-alpha mRNA level at 200 nM preincubated for 24 hrs followed by LPS stimulation by qPCR analysis; procedure, shortened: as §1
Glial cell [8] = test: Antiinflammatory activity in C57BL/6J mouse primary glial cells assessed as decrease in LPS-induced IKBKE mRNA level at 200 nM preincubated for 24 hrs followed by LPS stimulation by qPCR analysis; procedure, shortened: as §1

Compound | Activity (Glial cell [1]) | Activity (Glial cell [2]) | Activity (Glial cell [3]) | Activity (Glial cell [4]) | Activity (Glial cell [5]) | Activity (Glial cell [6]) | Activity (Glial cell [7]) | Activity (Glial cell [8])
C[C@@H]1O[C@@H](O[C@H]2C[C@@H](O)[C@]3(CO)[C@H]4[C@H](O)C[C@]5(C)[C@@H](C6=CC(=O)OC6)CC[C@]5(O)[C@@H]4CC[C@]3(O)C2)[C@H](O)[C@H](O)[C@H]1O | inactive | inactive | inactive | inactive | Active | Active | Active | Active
C[C@]12C[C@H]3O[C@H]4C[C@H](O)C[C@@]5(O)CC[C@H]([C@H]3[C@@]45CO)[C@@]1(O)CC[C@@H]2C1=CC(=O)OC1 | inactive | inactive | inactive | inactive | inactive | inactive | inactive | inactive
C[C@@H]1O[C@@H](OC[C@@]23[C@@H]4[C@H]5CC[C@]2(O)C[C@@H](O)C[C@@H]3O[C@@H]4C[C@]2(C)[C@@H](C3=CC(=O)OC3)CC[C@]52O)[C@H](O)[C@H](O)[C@H]1O | inactive | inactive | inactive | inactive | – | inactive | Active | Active
C[C@@H]1O[C@@H](O[C@H]2CC[C@]3(CO)[C@H]4CC[C@]5(C)[C@@H](C6=CC(=O)OC6)CC[C@]5(O)[C@@H]4CC[C@]3(O)C2)[C@H](O)[C@H](O)[C@H]1O | inactive | inactive | inactive | inactive | Active | Active | Active | Active
C[C@@H]1O[C@@H](O[C@H]2C[C@@H]3O[C@@H]4C[C@]5(C)[C@@H](C6=CC(=O)OC6)CC[C@]5(O)[C@@H]5CC[C@](O)(C2)[C@@]3(CO)[C@H]54)[C@H](O)[C@H](O)[C@H]1O | inactive | inactive | inactive | inactive | Active | Active | Active | Active
C[C@H]1O[C@@H](O[C@H]2[C@@H](O)C[C@H](O[C@H]3[C@@H](O)C[C@H](O[C@H]4CC[C@@]5(C)[C@H](CC[C@@H]6[C@@H]5C[C@@H](O)[C@]5(C)[C@@H](C7=CC(=O)OC7)CC[C@]65O)C4)O[C@@H]3C)O[C@@H]2C)C[C@H](O)[C@@H]1O | inactive | inactive | inactive | inactive | – | – | – | –

From ChEMBL document CHEMBL5357067, “Selective (α)-l-Rhamnosylation and Neuroprotective Activity Exploration of Cardiotonic Steroids” (ACS Med Chem Lett, 2024)
